From ChEMBL document CHEMBL1132709, “Novel cyclopropapyrroloindole derivative (AT-3510) bearing methoxycarbonyl and trifluoromethyl groups” (J Med Chem, 1999) come the findings set out here.

Structures are written as SMILES. ≈ marks a conversion by molar mass, not a printed value.

For assay [1], the system named is Mus musculus. The assay is described as follows: In vivo antitumor activity (3.13 mg/kg) is the measure of tumor growth inhibition of human tumor xenograft DLD-1 (colon) implanted sc in mice. The assay is classed as functional. The method, boiled down:
(§1)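 Tumor fragments (2–3 mm3) implanted sc into female BALB/cA Jcl-nu mice on day 0; single iv dose given once tumor volume reached about 100 mm3. Read-out is maximum tumor growth inhibition, as percentage versus untreated group.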
For orientation: Xenograft models place foreign cells or tissue in a host animal.

Assay [2] has as its system Mus musculus. The experiment in a line: In vivo antitumor activity (3.13 mg/kg) is the measure of tumor growth inhibition of human tumor xenograft NUGC-3 (stomach) implanted sc in mice. It counts as functional. The method, boiled down:
as §1

In assay [3] the test system is Mus musculus. The assay is described as follows: In vivo antitumor activity is the measure of tumor growth inhibition of Colon 26 murine […] cells. It counts as functional. The method in brief: (§2)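 Colon 26 cells (10^6/mouse) inoculated sc into male CDF1 mice on day 0; single iv dose on day 7. Tumor growth inhibition expressed as percentage versus untreated group.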

Assay [4] has as its system Mus musculus. The experiment in a line: In vivo concentration required to inhibit the Colon 26 murine […] cell growth by 50%. It counts as functional.
Assay [5] can be described thus: Ratio between max dose within 10% body weight loss and tumor growth inhibition. It counts as functional. The method, boiled down: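 Ratio of maximum dose within 10% body weight loss to the dose giving 50% tumor growth inhibition, in sc Colon 26-bearing mice dosed iv.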
Assay [6] concerns Mus musculus. The experiment in a line: In vivo antitumor activity (3.13 mg/kg) is the measure of tumor growth inhibition of human tumor xenograft HCT116 (colon) implanted sc in mice. The assay is classed as functional. The method in brief: as §1
For assay [7], the system named is Mus musculus. The assay is described as follows: In vivo antitumor activity (3.13 mg/kg) is the measure of tumor growth inhibition of human tumor xenograft WiDr (colon) implanted sc in mice. It counts as functional. The method in brief:
as §1

For assay [8], the system named is Mus musculus. The assay is described as follows: In vivo antitumor activity (0.800 mg/kg) is the measure of tumor growth inhibition of human tumor xenograft NUGC-3 (stomach) implanted sc in mice. The assay is classed as functional. The method, boiled down:
as §1

In assay [9] the test system is Mus musculus. The assay is described as follows: In vivo antitumor activity (0.845 mg/kg) is the measure of tumor growth inhibition of human tumor xenograft HCT116 (colon) implanted sc in mice. It counts as functional. The method, boiled down: as §1
The subject of assay [10] is Mus musculus. The experiment in a line: In vivo antitumor activity (0.845 mg/kg) is the measure of tumor growth inhibition of human tumor xenograft DLD-1 (colon) implanted sc in mice. The assay is classed as functional. The method, boiled down:
as §1

The test system of assay [11] is Mus musculus. The experiment in a line: In vivo antitumor activity (1 mg/Kg) is the measure of tumor growth inhibition of colon 26 murine […] cells. It counts as functional. The method in brief:
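Colon 26 cells (10^6/mouse) inoculated sc into male CDF1 mice on day 0; drug given iv on day 7. Read-out is percentage tumor growth inhibition versus the untreated group.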

For another assay, the system named is HeLa. The assay is described as follows: Concentration required to inhibit the growth of HeLaS3 human uterine cervix carcinoma cells by 50%. The assay is classed as functional, cell-based.
Assay [12] relates to Mus musculus. The experiment in a line: In vivo antitumor activity (0.125 mg/Kg) is the measure of tumor growth inhibition in mice bearing S180 murine sarcoma cells. The assay is classed as functional, CCRF S-180.
Assay [13] has as its system Mus musculus. The experiment in a line: In vivo antitumor activity (0.125 mg/Kg) is the measure of increase in life span of mice bearing P388 murine leukemia cells. The assay is classed as functional.
For a further assay, the system named is P338. The assay is described as follows: In vitro concentration required to inhibit the growth of […] murine leukemia cells by 50%. It counts as functional, cell-based. The following applies: Mus musculus.
In assay [14] the test system is Mus musculus. The experiment in a line: In vivo antitumor activity (0.0884 mg/Kg) is the measure of tumor growth inhibition of colon 26 murine […] cells. It counts as functional. The method, boiled down: as §2
The test system of assay [15] is Mus musculus. The experiment in a line: In vivo concentration required to inhibit the colon 26 murine […] cell growth by 50%. The assay is classed as functional.
In assay [16] the test system is Mus musculus. The assay is described as follows: In vivo antitumor activity (0.716 mg/kg) is the measure of tumor growth inhibition of human tumor xenograft NUGC-3 (stomach) implanted sc in mice. It counts as functional. The method in brief: (§3)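 Tumor fragments (2–3 mm3) implanted sc into female BALB/cA Jcl-nu mice on day 0. A single iv dose was given once tumor volume reached about 100 mm3. Read-out is percentage of maximum tumor growth inhibition versus the untreated group.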

Assay [17] deals with Mus musculus. The experiment in a line: In vivo antitumor activity (1 mg/kg) is the measure of tumor growth inhibition of human tumor xenograft WiDr (colon) implanted sc in mice. The assay is classed as functional. The method, boiled down:
as §3

For assay [18], the system named is Mus musculus. The experiment in a line: In vivo antitumor activity (1 mg/kg) is the measure of tumor growth inhibition of human tumor xenograft HCT116 (colon) implanted sc in mice. The assay is classed as functional. The method, boiled down: as §3
Assay [19] has as its system Mus musculus. The experiment in a line: In vivo antitumor activity (1 mg/kg) is the measure of tumor growth inhibition of human tumor xenograft DLD-1 (colon) implanted sc in mice. The assay is classed as functional. The method, boiled down:
as §3

By TGI is commonly meant how far tumour growth fell short of that in controls. Read a high TGI as a stronger effect on the tumour. With `COC(=O)c1c(C(F)(F)F)[nH]c2c(OC(=O)N3CCN(C)CC3)cc3c(c12)[C@H](CCl)CN3C(=O)c1cc2cc(NC(=O)c3cc4cccc(OC)c4o3)ccc2[nH]1`, the TGI in the assay on Mus musculus [1] is listed as 83%; in the assay with Mus musculus [2] it was 100%; in the assay on Mus musculus [3], 95%; with Mus musculus [6] it was 90%; with Mus musculus [7], 86%. In addition, in the assay with Mus musculus [4], the TGI50 stood at 0.265 mg/kg. Moreover, the Ratio in assay [5] came to 7.6.

`COC(=O)c1c(C(F)(F)F)[nH]c2c(OC(=O)N3CCN(C)CC3)cc3c(c12)[C@H](CCl)CN3C(=O)c1cc2cc(NC(=O)c3cc4ccccc4cn3)ccc2[nH]1`: the TGI with Mus musculus [3] is on record as 93%; with Mus musculus [8], 97%; in the assay with Mus musculus [9], 77%; in the assay with Mus musculus [10], 76%. Also, the TGI50 in the assay with Mus musculus [4] stood at 0.082 mg/kg. In [5], the Ratio stood at 6.1.

One may read the IC50 as the point on the concentration scale where inhibition reaches its midpoint. Low values mean higher potency, high ones lower potency. For the compound `COC(=O)c1c(C(F)(F)F)[nH]c2c(O)cc3c(c12)[C@H](CCl)CN3C(=O)c1cc2cc(-c3cc4ccccc4o3)ccc2[nH]1` (racemic), the tumour growth inhibition (TGI) in the assay on Mus musculus [11] is reported as 84%. This compound had an IC50 with HeLa of 3.6 ng/mL (≈ 5.92 nM).

Broadly, the ILS is the gain in survival time of treated over control animals, in per cent. For `Cc1c[nH]c2c1[C@@]13C[C@@H]1CN(C(=O)c1cc4cc(NC(=O)c5cc6ccccc6[nH]5)ccc4[nH]1)C3=CC2=O` (racemic), the tumour growth inhibition (TGI) in the assay with Mus musculus [12] is 86%. The compound further displayed an ILS with Mus musculus [13] of 210%. For the same compound, in the assay with P338, the IC50 stood at 0.028 ng/mL (≈ 0.0558 nM).

In the assay with HeLa, `Cc1c[nH]c2c1[C@@]13C[C@@H]1CN(C(=O)c1cc4cc(NC(=O)c5cc6ccccc6o5)ccc4[nH]1)C3=CC2=O` [ADOZELESIN] yielded an IC50 of 0.0364 ng/mL (≈ 0.0724 nM). This compound came in with a TGI in the assay on Mus musculus [14] of 79%. The TGI50 in the assay with Mus musculus [15] turned out to be 0.0444 mg/kg. Besides, in assay [5], the Ratio came to 2.

Consider `COC(=O)c1c(C)[nH]c2c(OC(=O)N3CCN(C)CC3)cc3c(c12)[C@H](CBr)CN3C(=O)c1cc2cc(OC)c(OC)c(OC)c2[nH]1` [PIBROZELESIN], for which the tumour growth inhibition (TGI) is given as 91% in the assay with Mus musculus [16], 59% with Mus musculus [17], 73% in the assay on Mus musculus [18] and 65% in the assay with Mus musculus [19]. Besides, the Ratio in assay [5] amounted to 3.4.
